Source: ChEMBL document CHEMBL3632581, “Dimers of Melampomagnolide B Exhibit Potent Anticancer Activity against Hematological and Solid Tumor Cells” (J Med Chem, 2015)

Assays:
CCRF-CEM = assay: Cytotoxicity against human CCRF-CEM cells after 48 hrs by SRB assay; format: functional
In short: (§1)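 NCI-60 five-dose screen at 10−8 to 10−4 M. Cells were plated at 5,000–40,000/well in RPMI 1640 with 5% FBS and 2 mM L-glutamine, then preincubated 24 h, and time-zero plates were TCA-fixed. Compound was added from DMSO stocks and exposed 48 h at 37 °C. Cells were TCA-fixed, SRB-stained, and read at 515 nm. LC50 is the concentration halving the cell population through cell death.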

MOLT-4 = assay: Cytotoxicity against human MOLT4 cells after 48 hrs by SRB assay; format: functional; conditions: MOLT-4, 48 h; in short: as §1
HOP-92 = assay: Cytotoxicity against human HOP92 cells after 48 hrs by SRB assay; format: functional; conditions: HOP-92, 48 h; in short: as §1
NCI-H226 = assay: Cytotoxicity against human NCI-H226 cells after 48 hrs by SRB assay; format: functional; conditions: NCI-H226, 48 h; in short: as §1
NCI-H23 = assay: Cytotoxicity against human NCI-H23 cells after 48 hrs by SRB assay; format: functional; conditions: NCI-H23, 48 h; in short: as §1
NCI-H522 = assay: Cytotoxicity against human NCI-H522 cells after 48 hrs by SRB assay; format: functional; conditions: NCI-H522, 48 h; in short: as §1
COLO 205 = assay: Cytotoxicity against human COLO205 cells after 48 hrs by SRB assay; format: functional; conditions: COLO 205, 48 h; in short: as §1
HCC 2998 = assay: Cytotoxicity against human HCC2998 cells after 48 hrs by SRB assay; format: functional; conditions: HCC 2998, 48 h; in short: as §1
HCT-116 = assay: Cytotoxicity against human HCT116 cells after 48 hrs by SRB assay; format: functional; conditions: HCT-116, 48 h; in short: as §1
KM12 = assay: Cytotoxicity against human KM12 cells after 48 hrs by SRB assay; format: functional; conditions: KM12, 48 h; in short: as §1
SW-620 = assay: Cytotoxicity against human SW620 cells after 48 hrs by SRB assay; format: functional; conditions: SW-620, 48 h
In short: (§2)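 NCI-60 screen: cells grown in RPMI 1640 with 5% FBS and 2 mM L-glutamine, plated at 5,000–40,000 cells/well by doubling time, and preincubated 24 h at 37 °C before drug. Drug was diluted from DMSO stock and given at five concentrations, 10−4 to 10−8 M, for 48 h. Cells fixed with cold TCA, SRB stained, OD read at 515 nm against time-zero and vehicle plates. LC50 taken as the concentration that halves cell population through cell death.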

SF-295 = assay: Cytotoxicity against human SF295 cells after 48 hrs by SRB assay; format: functional; conditions: SF-295, 48 h; in short: as §1
SNB-75 = assay: Cytotoxicity against human SNB75 cells after 48 hrs by SRB assay; format: functional; conditions: SNB-75, 48 h; in short: as §1
U-251 = assay: Cytotoxicity against human U251 cells after 48 hrs by SRB assay; format: functional; conditions: U-251, 48 h; in short: as §2
MDA-MB-435 = assay: Cytotoxicity against human MDA-MB-435 cells after 48 hrs by SRB assay; format: functional; conditions: MDA-MB-435, 48 h; in short: as §1
SK-MEL-2 = assay: Cytotoxicity against human SK-MEL-2 cells after 48 hrs by SRB assay; format: functional; conditions: SK-MEL-2, 48 h; in short: as §1
SK-MEL-5 = assay: Cytotoxicity against human SK-MEL-5 cells after 48 hrs by SRB assay; format: functional; conditions: SK-MEL-5, 48 h; in short: as §1
UACC-257 = assay: Cytotoxicity against human UACC257 cells after 48 hrs by SRB assay; format: functional; conditions: UACC-257, 48 h; in short: as §2
OVCAR-4 = assay: Cytotoxicity against human OVCAR4 cells after 48 hrs by SRB assay; format: functional; conditions: OVCAR-4, 48 h; in short: as §1
[1] = Cytotoxicity against human NCI-ADR-RES cells after 48 hrs by SRB assay; format: functional; in short: as §1
SK-OV-3 = assay: Cytotoxicity against human SKOV3 cells after 48 hrs by SRB assay; format: functional; conditions: SK-OV-3, 48 h; in short: as §1
786-0 = assay: Cytotoxicity against human 786-0 cells after 48 hrs by SRB assay; format: functional; conditions: 786-0, 48 h; in short: as §1
A498 = assay: Cytotoxicity against human A498 cells after 48 hrs by SRB assay; format: functional; conditions: A498, 48 h; in short: as §1
ACHN = assay: Cytotoxicity against human ACHN cells after 48 hrs by SRB assay; format: functional; in short: as §1
RXF 393 = assay: Cytotoxicity against human RXF393 cells after 48 hrs by SRB assay; format: functional; conditions: RXF 393, 48 h; in short: as §1
SN12C = assay: Cytotoxicity against human SN12C cells after 48 hrs by SRB assay; format: functional; in short: as §1
UO-31 = assay: Cytotoxicity against human UO31 cells after 48 hrs by SRB assay; format: functional; conditions: UO-31, 48 h; in short: as §2
PC-3 = assay: Cytotoxicity against human PC3 cells after 48 hrs by SRB assay; format: functional; conditions: PC-3, 48 h; in short: as §1
MDA-MB-231 = assay: Cytotoxicity against human MDA-MB-231 cells after 48 hrs by SRB assay; format: functional; conditions: MDA-MB-231, 48 h; in short: as §1
T47D = assay: Cytotoxicity against human T47D cells after 48 hrs by SRB assay; format: functional; in short: as §2
MDA-MB-468 = assay: Cytotoxicity against human MDA-MB-468 cells after 48 hrs by SRB assay; format: functional; conditions: MDA-MB-468, 48 h; in short: as §1
[2] = Antileukemic activity against human AML02 cells after 24 hrs by annexin V/7-AAD staining-based flow cytometric analysis; format: functional, cell-based
In short: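 Primary AML specimens from consenting donors, isolated by Ficoll-Paque gradient and sometimes cryopreserved. Cells were held 1 h in serum-free IMDM with 20% BIT 9500, LDL and β-mercaptoethanol before drug (DMSO stock diluted in PBS, ≤0.5% DMSO final). Exposure was 24 h over 0.5-10 μM. Annexin V/7-AAD double-negative cells, normalized to vehicle, gave the EC50. Run in triplicate.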

[3] = Potency index, ratio of parthenolide EC50 to compound EC50 for human M9-ENL1 cells; format: functional
[4] = read-out: LC50 (the source's name)

SMILES: C=C1C(=O)O[C@H]2[C@H]1CC/C(COC(=O)NCCCCCNC(=O)OC/C1=C/CC[C@@]3(C)O[C@H]3[C@H]3OC(=O)C(=C)[C@@H]3CC1)=C\CC[C@@]1(C)O[C@@H]21
- GI50 (CCRF-CEM): 0.28 µM
- CC50 (CCRF-CEM; [4]): > 100 µM
- GI50 (MOLT-4): 1.48 µM
- CC50 (MOLT-4; [4]): > 100 µM
- GI50 (HOP-92): 1.3 µM
- CC50 (HOP-92; [4]): 8.61 µM
- GI50 (NCI-H226): 2.56 µM
- CC50 (NCI-H226; [4]): 30.9 µM
- GI50 (NCI-H23): 2.66 µM
- CC50 (NCI-H23; [4]): 45.5 µM
- GI50 (NCI-H522): 0.22 µM
- CC50 (NCI-H522; [4]): 0.88 µM
- GI50 (COLO 205): 0.52 µM
- CC50 (COLO 205; [4]): 7.97 µM
- GI50 (HCC 2998): 6.71 µM
- CC50 (HCC 2998; [4]): 53.9 µM
- GI50 (HCT-116): 0.54 µM
- CC50 (HCT-116; [4]): 4.56 µM
- GI50 (KM12): 6.53 µM
- CC50 (KM12; [4]): 54.2 µM
- GI50 (SW-620): 0.43 µM
- CC50 (SW-620; [4]): 5.14 µM
- GI50 (SF-295): 11.1 µM
- CC50 (SF-295; [4]): 65.2 µM
- GI50 (SNB-75): 2.2 µM
- CC50 (SNB-75; [4]): 33.8 µM
- GI50 (U-251): 3.51 µM
- CC50 (U-251; [4]): 51.5 µM
- GI50 (MDA-MB-435): 1.51 µM
- CC50 (MDA-MB-435; [4]): 7.3 µM
- GI50 (SK-MEL-2): 2.01 µM
- CC50 (SK-MEL-2; [4]): 7.81 µM
- GI50 (SK-MEL-5): 3.19 µM
- CC50 (SK-MEL-5; [4]): 37 µM
- GI50 (UACC-257): 2.07 µM
- CC50 (UACC-257; [4]): 42.4 µM
- GI50 (OVCAR-4): 2.72 µM
- CC50 (OVCAR-4; [4]): 41.9 µM
- GI50 [1]: 70 µM
- CC50 [1, 4]: > 100 µM
- GI50 (SK-OV-3): 5.99 µM
- CC50 (SK-OV-3; [4]): 49.9 µM
- GI50 (786-0): 1.57 µM
- CC50 (786-0; [4]): 6.39 µM
- GI50 (A498): 6.24 µM
- CC50 (A498; [4]): 47.5 µM
- GI50 (ACHN): 3.05 µM
- CC50 (ACHN; [4]): 35.4 µM
- GI50 (RXF 393): 0.85 µM
- CC50 (RXF 393; [4]): 6.35 µM
- GI50 (SN12C): 2.49 µM
- CC50 (SN12C; [4]): 45.5 µM
- GI50 (UO-31): 8.9 µM
- CC50 (UO-31; [4]): 52.3 µM
- GI50 (PC-3): 3.79 µM
- LC50 (concentration killing half the cell population) (PC-3): 49.4 µM
- GI50 (MDA-MB-231): 1.47 µM
- LC50 (MDA-MB-231): 6.4 µM
- GI50 (T47D): 1.6 µM
- CC50 (T47D; [4]): > 100 µM
- GI50 (MDA-MB-468): 1.06 µM
- LC50 (MDA-MB-468): 24.7 µM
- EC50 [2]: 0.9 µM
- Ratio EC50 [3]: 2
